According to ChEMBL document CHEMBL1125511, “Molecular determinants of the platelet aggregation inhibitory activity of carbamoylpiperidines” (J Med Chem, 1992):

What was measured:
[1] = Partition coefficient (logP); assay type: physicochemical; settings: octanol/water
Homo sapiens [2] = species: Homo sapiens; experiment: Concentration required to inhibit ADP-induced platelet aggregation by 50%
Homo sapiens [3] = species: Homo sapiens; experiment: Concentration inhibits collagen-induced platelet aggregation by 50%(Human blood); assay type: functional
Summary of the method: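 Human platelets from citrated PRP washed in HEPES-buffered saline pH 7.4 (EGTA 5 mM, PGE1 1 μM), aequorin-loaded, resuspended with 1 mM MgCl2 and 1 mM CaCl2 at (3-4) × 10^5 platelets/μL. Fibrinogen 1.2 μg added, 37 °C, 1100 rpm stirring. Compound in 95% ethanol added 1 min before collagen (5 μg). Aggregation recorded 5 min. IC50 from linear regression of IC% on log concentration.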

Compound | logP ([1]; read-out: logP) | IC50 (Homo sapiens [2]; Homo sapiens) [µM] | IC50 (Homo sapiens [3]) [µM] | IC50 (Homo sapiens [2]) [µM] | logP [1]
O=C(NCc1ccccc1)C1CCCN(Cc2ccc(CN3CCCC(C(=O)NCc4ccccc4)C3)cc2)C1 (stereo unspecified) | 4.18 | 53.6 | – | – | –
CCN(CC)C(=O)C1CCCN(Cc2ccc(CN3CCCC(C(=O)N(CC)CC)C3)cc2)C1 (stereo in doubt; 3a-B (0)) | – | – | 65.7 | 41.4 | –
Br.Br.CCCCCCCCCCNC(=O)C1CCCN(Cc2ccc(CN3CCCC(C(=O)NCCCCCCCCCC)C3)cc2)C1 (stereo unspecified) | – | 862 | – | – | 10.202
CCCCN(CCCC)C(=O)C1CCCN(Cc2ccc(CN3CCCC(C(=O)N(CCCC)CCCC)C3)cc2)C1 (stereo unspecified) | 7.63 | 58.7 | – | – | –
CCN(CC)C(=O)C1CCCN(Cc2ccc(CN3CCCC(C(=O)N(CC)CC)C3)cc2)C1 (stereo in doubt; 3a) | 3.48 | – | 20.2 | 44.5 | –
CCN(CC)C(=O)C1CCCN(Cc2ccc(CN3CCCC(C(=O)N(CC)CC)C3)cc2)C1 (single isomer, unassigned; (-)) | – | – | 199 | 233 | –
O=C(C1CCCN(Cc2ccc(CN3CCCC(C(=O)N(Cc4ccccc4)Cc4ccccc4)C3)cc2)C1)N(Cc1ccccc1)Cc1ccccc1 (stereo unspecified) | 8.03 | – | – | – | –
CCN(CC)CC1CCCN(Cc2ccc(CN3CCCC(CN(CC)CC)C3)cc2)C1 (stereo unspecified) | 4.8 | 1560 | – | – | –
CN(Cc1ccccc1)C(=O)C1CCCN(Cc2ccc(CN3CCCC(C(=O)N(C)Cc4ccccc4)C3)cc2)C1 (stereo unspecified) | 4.72 | 27.3 | – | – | –
CCN(Cc1ccccc1)C(=O)C1CCCN(Cc2ccc(CN3CCCC(C(=O)N(CC)Cc4ccccc4)C3)cc2)C1 (stereo unspecified) | 5.76 | 37.7 | – | – | –
CCCCN(C)C(=O)C1CCCN(Cc2ccc(CN3CCCC(C(=O)N(C)CCCC)C3)cc2)C1 (stereo unspecified) | 4.52 | 22.1 | – | – | –
CCN(CC)C(=O)C1CCCN(Cc2ccc(CN3CCCC(C(=O)N(CC)CC)C3)cc2)C1 (stereo in doubt; 3a-C (+)) | – | – | 10.7 | 15.3 | –
CCCN(Cc1ccccc1)C(=O)C1CCCN(Cc2ccc(CN3CCCC(C(=O)N(CCC)Cc4ccccc4)C3)cc2)C1 (stereo unspecified) | 6.79 | 72.9 | – | – | –
